# SKN-1 inh: suppressors of acrylamide-induced Pgst-4::GFP reporter in worms, primary screen, SKN-1 inhibitor project, whole organism, uHTS, GFP/RFP fluorescence ratio, strain VP596 | C. elegans VP596 Pgst-4::GFP/RFP ratio, 24 h | inhibition, % at 21.8 µM | hit rate 0.49% among 360,000;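 active = interference check ratio from 0.5 to 1.5 plus GFP to RFP signal ratio inhibition reaching or exceeding a fixed threshold, cut at about 30% in these data, passing the limit was not always enough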
# NR2E3 ag-1: inhibitors of NR2E3-RetCOR corepressor binding, primary screen, NR2E3 agonist project, biochemical, TR-FRET, GST-NR2E3, biotin-RetCOR; Photoreceptor-specific nuclear receptor (Homo sapiens), Q9Y5X4; 1536-well; inhibition of corepressor binding, % at 4.78 µM; hit rate 0.12% among 320,000; AID 2300, 2010;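 active = percent inhibition above the cutoff of mean plus 3 SD of all tested compounds, set per screening campaign, cut at about 20% in these data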;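 also: 0% = DMSO wells and 100% = biotin wells as full block of FRET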
#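 Test system – NR2E3–RetCOR corepressor complex · Quantity – NR2E3 fusion 1.35 nM · Buffer or medium – Tris pH 7.5 · Incubation – Compound–protein incubation for 5 h at 4 °C · Technique – TR-FRET, Eu(K)-anti-GST donor, streptavidin-D2 acceptor, ex 340, em 617/671 nm · Evaluation – percent inhibition of 671/617 nm emission ratio versus biotin and DMSO controls · Plate – 1536-well format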
# NR2E3 ag-2: NR2E3 agonists in two-hybrid cells, primary screen, cell-based, luminescence, CHO-S, Gal4-NCOR/VP16-NR2E3; Photoreceptor-specific nuclear receptor (Homo sapiens), Q9Y5X4; luciferase; inhibition of corepressor binding, % at 3.98 µM; hit rate 0.35% among 360,000; AID 602229, 2012;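 active = inhibition above the mean of all tested compounds plus 3 SD, cut at about 70% in these data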;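 also: 0% = DMSO with NR2E3 transfected cells and 100% = cells lacking NR2E3 construct; higher means lower luciferase signal from less NR2E3 corepressor binding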
# Rev-erbA mod: modulators of Rev-erb alpha DNA binding, primary screen, biochemical, FITC-DNA, fluorescence polarization, uHTS. Nuclear receptor subfamily 1 group D member 1 (Homo sapiens), P20393. Rev-erbα–FITC-DNA binding, 90 min. activity, % at 10 µM. hit rate 0.79% among 370,000. AID 1259318, 2017;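 active = activity above about 14%, limit read from the data; passing the limit was not always enough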;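 also: 0% = DMSO wells with 35 nM protein and 100% = DMSO wells with 750 nM protein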
# Target sequence (P20393 whole entry, looked up): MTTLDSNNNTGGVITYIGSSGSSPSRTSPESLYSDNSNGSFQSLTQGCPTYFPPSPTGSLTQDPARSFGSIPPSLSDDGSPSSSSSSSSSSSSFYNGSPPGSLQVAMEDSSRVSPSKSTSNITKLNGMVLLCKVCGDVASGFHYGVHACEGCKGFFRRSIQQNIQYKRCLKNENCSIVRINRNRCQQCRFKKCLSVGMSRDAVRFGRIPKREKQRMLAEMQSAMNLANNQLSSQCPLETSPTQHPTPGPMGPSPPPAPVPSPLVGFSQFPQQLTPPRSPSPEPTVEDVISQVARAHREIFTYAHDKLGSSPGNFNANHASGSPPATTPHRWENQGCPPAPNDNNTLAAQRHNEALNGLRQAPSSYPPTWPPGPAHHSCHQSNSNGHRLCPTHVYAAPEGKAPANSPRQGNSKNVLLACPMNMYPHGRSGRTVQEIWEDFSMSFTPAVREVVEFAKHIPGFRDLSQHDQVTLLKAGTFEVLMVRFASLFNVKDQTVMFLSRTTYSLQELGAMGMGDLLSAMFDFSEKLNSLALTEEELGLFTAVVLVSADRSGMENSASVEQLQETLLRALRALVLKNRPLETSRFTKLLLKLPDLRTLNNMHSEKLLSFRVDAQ
# PG9 Ab binder: binders of HIV-1 gp120 antibody PG9, primary screen, biochemical, TR-FRET; TR-FRET gp120-PG9 antibody binding; inhibition, % at 6.7 µM; hit rate 0.43% among 360,000; AID 624416, 2012; in the data active = inhibition above about 8.5%
# MT1-MMP act inh: blockers of MT1-MMP proenzyme processing, primary screen, HT1080 RFP-PRO-GFP cells, GFP/RFP fluorescence | hit rate 0.061% among 360,000 | GFP/RFP ratio fluorescence, overnight; percent of plate control window, DMSO zero | GFP/RFP ratio change, % at 20 µM;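 active = GFP/RFP ratio change of at least 30% with cell ATP level not reduced by more than half and red fluorescence within 50% of control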
#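 Assay system: RFP-PRO-GFP reporter HT1080 cells; read-out basis: GFP/RFP fluorescence ratio; benchmarks: DMSO wells and RFP-L50D-GFP cells; doses: 20 µM single dose, 1% DMSO; schedule: overnight cell settling, then overnight compound exposure, 37 °C, 5% CO2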
# Rev-erbA confirm: modulators of Rev-erb alpha DNA binding, confirmation, biochemical, FITC-DNA, fluorescence polarization, single point; shares compounds with Rev-erbA mod; 90 min; activation, % at 25 µM; hit rate 61% among 3,000;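 active = activation at or above a set limit, or at least 3 SD above the negative control mean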;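 also: 0% = 35 nM protein with DMSO and 100% = 750 nM protein high control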
# RORg DNA counter: modulation of RORgamma DNA binding, dose response, counter-screen for Rev-erb alpha modulator project, biochemical, fluorescence polarization, FITC-DNA; shares compounds with Rev-erbA mod; hit rate 8% among 910; IC50, µM; purified RORgamma protein-FITC-DNA binding;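 active = Compounds whose fitted half-maximal concentration for disrupting protein-DNA binding is below 10 micromolar; the record names Rev-erb in its text, so the target is in doubt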
# Numbers without * were called inactive; x = no result shown. In the library only some 1.9% were active in any assay of this set; here they are far more common.
SMILES,SKN-1 inh,NR2E3 ag-1,NR2E3 ag-2,Rev-erbA mod,PG9 Ab binder,MT1-MMP act inh,Rev-erbA confirm,others
N#CCSc1nc(-c2ccccc2)c2cc(Cl)ccc2n1,1,1,10,21*,0,-2,10,
Oc1ccc(-c2cnc3ccccc3n2)cc1,-7,-2,-83,1,1,x,x,
O=P(O)(O)OCC(O)CO (stereo unspecified),x,x,x,-1,x,x,x,
CCOC(=O)N1CCN(c2c(-c3ccccc3)c3cc(Cl)ccc3[nH]c2=O)CC1,-7,6,32,33*,1,2,-1,
COC(=O)c1cc2c(c3c4cc(F)ccc4n(S(=O)(=O)c4ccc(OC)cc4)c13)C(=O)N(C)C2,x,x,x,-2,0,x,x,
CCCn1nnc(NC(=O)c2ccc(Cl)cc2Cl)n1,-7,-2,-100,0,-1,-1,x,
COc1ccc2cc(C(=O)COC(=O)COc3ccc4c(C)cc(=O)oc4c3)ccc2c1,6,3,3,85*,1,-1,52*,RORg DNA counter=>40
CCN(CC)C(=O)CSC1=C(C#N)C(c2cccs2)C=C(C)N1 (stereo unspecified),5,0,-19,56*,-1,-4,42*,RORg DNA counter=>40
CCCCOC(=O)CSc1nc(N)c(C#N)c(-c2ccc(OC)cc2)c1C#N,22,0,-4,53*,-1,3,28*,
COc1ccc(S(=O)(=O)N2CCCCCC2)cc1C(=O)Nc1ccccn1,-1,-6,4,46*,0,-3,15,
CSc1nnc2c3ccccc3n(CCc3ccccc3)c2n1,-14,2,-12,13,3,-12,x,
CCOc1ccc(-c2cc(C(=O)NCCCn3ccnc3)c3cc(Br)ccc3n2)cc1,-6,-10,-38,-4,-5,-1,x,
Cc1ccnc(NC(=O)c2cc(-c3ccc(Cl)s3)nc3ccccc23)c1,0,-4,-33,24*,-4,-6,-6,
COc1ccc(/C=C/C(=O)OCCC(C)C)cc1,x,x,x,1,x,x,x,
Cc1nn(C)c(C)c1N1C(=O)c2cccc3c(N)ccc(c23)C1=O,-80,-7,-19,175*,-9,-318,157*,RORg DNA counter=1.8*
O=C(Nc1cccc(-c2nc3ncccc3o2)c1)c1sc2cc(Cl)ccc2c1Cl,6,8,-30,31*,-1,6,17*,
COc1ccc(S(=O)(=O)N2CCc3ccccc32)cc1C(=O)Nc1ccc(NC(C)=O)cc1,3,x,-27,58*,1,-2,41*,RORg DNA counter=>40
Cc1ccc(Cn2cc(CN(C)S(=O)(=O)c3ccccc3Br)nn2)cc1,x,x,x,-6,x,x,x,
Cc1ccc(C)c2nc(SCC(=O)N3CCCc4ccccc43)c(C#N)cc12,-20,-4,15,61*,-1,-10,72*,RORg DNA counter=>40
Cc1ccc(-n2c(SCC(=O)c3ccc4c(c3)OCO4)nc3ccccc3c2=O)cc1,x,x,x,-3,x,x,x,
COc1cnc(-c2ccccn2)nc1Oc1ccc(F)cc1F,-1,4,44,4,-2,-2,x,

# Bioassay records as filed in PubChem.
